Test results as given in ChEMBL document CHEMBL1821639, “Exploring Left-Hand-Side substitutions in the benzoxazinone series of 4-amino-piperidine bacterial type IIa topoisomerase inhibitors” (Bioorg Med Chem Lett, 2011).
Converted amounts (≈) assume the structure as drawn.

How the values were obtained:
Moraxella catarrhalis = experiment: Antibacterial activity against Moraxella catarrhalis after 24 hrs by CLSI method; format: functional
Outline: (§1)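 Broth dilution per CLSI; compounds in DMSO, 10 doubling dilutions. Organisms grown overnight on agar, suspended in suitable liquid medium to 0.5 McFarland, then diluted 1 in 10 for final inoculum.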

Haemophilus influenzae = experiment: Antibacterial activity against Haemophilus influenzae after 24 hrs by CLSI method; format: functional; outline: as §1
[1] = biological target: Voltage-gated inwardly rectifying potassium channel KCNH2 (Homo sapiens, UniProt Q12809); experiment: Inhibition of human ERG by electrophysiological assay
Chain of Voltage-gated inwardly rectifying potassium channel KCNH2 (Q12809 whole entry): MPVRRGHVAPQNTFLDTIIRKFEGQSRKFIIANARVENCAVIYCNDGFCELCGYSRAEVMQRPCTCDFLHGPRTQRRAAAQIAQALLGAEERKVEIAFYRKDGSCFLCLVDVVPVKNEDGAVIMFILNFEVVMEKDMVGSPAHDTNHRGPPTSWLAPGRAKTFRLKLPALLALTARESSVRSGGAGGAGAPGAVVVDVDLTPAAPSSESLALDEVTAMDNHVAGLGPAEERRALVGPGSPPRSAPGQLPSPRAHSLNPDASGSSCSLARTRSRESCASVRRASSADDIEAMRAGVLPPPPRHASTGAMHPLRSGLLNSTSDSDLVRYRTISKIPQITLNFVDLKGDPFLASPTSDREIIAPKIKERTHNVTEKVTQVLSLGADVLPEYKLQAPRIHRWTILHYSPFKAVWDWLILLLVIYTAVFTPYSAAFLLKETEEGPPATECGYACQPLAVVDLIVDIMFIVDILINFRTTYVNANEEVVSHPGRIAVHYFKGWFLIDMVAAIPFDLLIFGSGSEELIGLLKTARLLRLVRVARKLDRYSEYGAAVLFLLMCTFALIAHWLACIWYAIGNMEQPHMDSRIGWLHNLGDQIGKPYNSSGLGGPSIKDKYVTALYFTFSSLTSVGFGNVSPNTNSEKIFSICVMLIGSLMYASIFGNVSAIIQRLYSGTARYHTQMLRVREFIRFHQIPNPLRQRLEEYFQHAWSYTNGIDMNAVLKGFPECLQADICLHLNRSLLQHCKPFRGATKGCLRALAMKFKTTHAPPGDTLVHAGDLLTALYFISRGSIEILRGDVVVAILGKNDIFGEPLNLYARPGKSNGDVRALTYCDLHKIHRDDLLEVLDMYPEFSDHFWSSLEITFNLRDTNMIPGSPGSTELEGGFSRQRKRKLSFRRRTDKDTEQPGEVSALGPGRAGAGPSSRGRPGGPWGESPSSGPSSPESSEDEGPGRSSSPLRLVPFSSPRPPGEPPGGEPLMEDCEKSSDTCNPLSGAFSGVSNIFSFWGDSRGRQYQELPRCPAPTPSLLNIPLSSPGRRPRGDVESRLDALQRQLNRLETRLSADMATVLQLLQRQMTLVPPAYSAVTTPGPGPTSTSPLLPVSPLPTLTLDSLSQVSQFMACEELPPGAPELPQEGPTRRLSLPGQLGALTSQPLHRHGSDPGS

Staphylococcus aureus = experiment: Antibacterial activity against Staphylococcus aureus after 24 hrs by CLSI method; format: functional; outline: as §1
Streptococcus pneumoniae = experiment: Antibacterial activity against Streptococcus pneumoniae after 24 hrs by CLSI method; format: functional; outline: as §1
Escherichia coli [2] = experiment: Antibacterial activity against TolC-deficient Escherichia coli after 24 hrs by CLSI method; format: functional; outline: as §1
[3] = Lipophilicity, log D of the compound by shake flask method using LC-MS analysis; format: physicochemical; conditions: octanol/water
Outline: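 Shake-flask partitioning, experimental, with LC–MS quantitation.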

Streptococcus pyogenes = experiment: Antibacterial activity against Streptococcus pyogenes after 24 hrs by CLSI method; format: functional; outline: as §1
[4] = Inhibition of ParC in reconstituted Escherichia coli ParC/ParE assessed as ParE ATPase activity after 24 hrs by ammonium molybdate/malachite green method
Pseudomonas aeruginosa = experiment: Antibacterial activity against Pseudomonas aeruginosa after 24 hrs by CLSI method; format: functional; outline: as §1
Escherichia coli [5] = experiment: Antibacterial activity against Escherichia coli after 24 hrs by CLSI method; format: functional; outline: as §1
Klebsiella pneumoniae = experiment: Antibacterial activity against Klebsiella pneumoniae after 24 hrs by CLSI method; format: functional; outline: as §1

Work on `O=C1COc2ccc(CNC3CCN(CCN4C(=O)COc5ccc(-n6cnnn6)cc54)CC3)nc2N1` yielded an MIC (Moraxella catarrhalis) of over 10.9 µM, an MIC (Haemophilus influenzae) of over 10.9 µM and an IC50 [1] of over 100000 nM. The MIC (Staphylococcus aureus) was over 10.9 µM, the MIC (Streptococcus pneumoniae) was over 10.9 µM and the MIC (Escherichia coli [2]) was over 10.9 µM. The logD [3] was -0.8, the MIC (Streptococcus pyogenes) was over 10.9 µM and the IC50 [4] was 353 nM. It also gave an MIC (Pseudomonas aeruginosa) of over 10.9 µM, an MIC (Escherichia coli [5]) of over 10.9 µM and an MIC (Klebsiella pneumoniae) of over 10.9 µM.
`CC(O)c1ccc2c(c1)N(CCN1CCC(NCc3ccc4c(n3)NC(=O)CO4)CC1)C(=O)CO2` (centres undefined) showed an MIC (Moraxella catarrhalis) of over 16.6 µM, an MIC (Haemophilus influenzae) of 4.2 µM (≈ 2.02 µg/mL) and an MIC (Staphylococcus aureus) of over 16.6 µM. It also gave an MIC (Streptococcus pneumoniae) of over 16.6 µM, an MIC (Escherichia coli [2]) of 1.1 µM (≈ 0.53 µg/mL) and a logD [3] of 0.3. For the same molecule, the MIC (Streptococcus pyogenes) was over 16.6 µM, the MIC (Pseudomonas aeruginosa) was over 16.6 µM and the MIC (Escherichia coli [5]) was over 16.6 µM. The MIC (Klebsiella pneumoniae) was over 16.6 µM.
`O=C1COc2ccc(CNC3CCN(CCN4C(=O)COc5ccc(O)cc54)CC3)nc2N1` gave an MIC (Moraxella catarrhalis) of 0.1 µM (≈ 0.0453 µg/mL), an MIC (Haemophilus influenzae) of 0.3 µM (≈ 0.136 µg/mL) and an MIC (Staphylococcus aureus) of 17.7 µM (≈ 8.03 µg/mL). For the same molecule, the MIC (Streptococcus pneumoniae) was 8.8 µM (≈ 3.99 µg/mL), the MIC (Escherichia coli [2]) was 0.1 µM (≈ 0.0453 µg/mL) and the logD [3] was 0.5. The MIC (Streptococcus pyogenes) was 1.1 µM (≈ 0.499 µg/mL), the IC50 [4] was 36 nM and the MIC (Pseudomonas aeruginosa) was 17.7 µM (≈ 8.03 µg/mL). The MIC (Escherichia coli [5]) was 4.4 µM (≈ 2 µg/mL) and the MIC (Klebsiella pneumoniae) was over 17.7 µM.
`O=C1COc2ccc(CNC3CCN(CCN4C(=O)COc5ccc(Br)cc54)CC3)nc2N1` showed an MIC (Moraxella catarrhalis) of under 0.015 µM, an MIC (Haemophilus influenzae) of 0.1 µM (≈ 0.0516 µg/mL) and an MIC (Staphylococcus aureus) of 0.1 µM (≈ 0.0516 µg/mL). It also gave an MIC (Streptococcus pneumoniae) of 0.3 µM (≈ 0.155 µg/mL), an MIC (Escherichia coli [2]) of under 0.02 µM and a logD [3] of 1.4. The IC50 [4] was 18 nM, the MIC (Pseudomonas aeruginosa) was 7.7 µM (≈ 3.98 µg/mL) and the MIC (Escherichia coli [5]) was 0.5 µM (≈ 0.258 µg/mL). The MIC (Klebsiella pneumoniae) was 3.9 µM (≈ 2.01 µg/mL).
For `O=C1COc2ccc(CNC3CCN(CCN4C(=O)COc5ccc(NC(=O)C(F)(F)F)cc54)CC3)nc2N1`, the MIC (Moraxella catarrhalis) was 16.1 µM (≈ 8.83 µg/mL), the MIC (Haemophilus influenzae) was 16.1 µM (≈ 8.83 µg/mL) and the IC50 [1] was over 100000 nM. The MIC (Staphylococcus aureus) was over 16.1 µM, the MIC (Streptococcus pneumoniae) was over 16.1 µM and the MIC (Escherichia coli [2]) was 8.1 µM (≈ 4.44 µg/mL). It also gave a logD [3] of 0.2, an MIC (Streptococcus pyogenes) of over 16.1 µM and an MIC (Pseudomonas aeruginosa) of over 16.1 µM. For the same molecule, the MIC (Escherichia coli [5]) was over 16.1 µM and the MIC (Klebsiella pneumoniae) was over 16.1 µM.
`O=C1COc2ccc(CNC3CCN(CCN4C(=O)COc5ccc(C(=O)O)cc54)CC3)nc2N1` showed an MIC (Moraxella catarrhalis) of over 13.5 µM, an MIC (Haemophilus influenzae) of over 13.5 µM and an MIC (Staphylococcus aureus) of over 13.5 µM. The MIC (Streptococcus pneumoniae) was over 13.5 µM, the MIC (Escherichia coli [2]) was over 12.7 µM and the logD [3] was -1.6. It also gave an MIC (Streptococcus pyogenes) of over 13.5 µM, an IC50 [4] of 4680 nM and an MIC (Pseudomonas aeruginosa) of over 13.5 µM. The MIC (Escherichia coli [5]) was over 13.5 µM and the MIC (Klebsiella pneumoniae) was over 13.5 µM.
Molecule `COC(=O)c1ccc2c(c1)N(CCN1CCC(NCc3ccc4c(n3)NC(=O)CO4)CC1)C(=O)CO2` has an MIC (Moraxella catarrhalis) of 0.1 µM (≈ 0.0496 µg/mL), an MIC (Haemophilus influenzae) of 0.5 µM (≈ 0.248 µg/mL) and an MIC (Staphylococcus aureus) of 1 µM (≈ 0.496 µg/mL). It also gave an MIC (Streptococcus pneumoniae) of 8.1 µM (≈ 4.01 µg/mL), an MIC (Escherichia coli [2]) of 0.1 µM (≈ 0.0496 µg/mL) and a logD [3] of 0.8. For the same molecule, the MIC (Streptococcus pyogenes) was 2 µM (≈ 0.991 µg/mL), the IC50 [4] was 78 nM and the MIC (Pseudomonas aeruginosa) was over 16.1 µM. The MIC (Escherichia coli [5]) was 4 µM (≈ 1.98 µg/mL) and the MIC (Klebsiella pneumoniae) was 16.1 µM (≈ 7.98 µg/mL).
`CN(C)S(=O)(=O)c1ccc2c(c1)N(CCN1CCC(NCc3ccc4c(n3)NC(=O)CO4)CC1)C(=O)CO2` gave an MIC (Moraxella catarrhalis) of over 14.6 µM, an MIC (Haemophilus influenzae) of 14.7 µM (≈ 8.01 µg/mL) and an MIC (Staphylococcus aureus) of over 14.6 µM. The MIC (Streptococcus pneumoniae) was over 14.6 µM, the MIC (Escherichia coli [2]) was 7.3 µM (≈ 3.98 µg/mL) and the logD [3] was 0.2. The MIC (Streptococcus pyogenes) was over 14.6 µM, the MIC (Pseudomonas aeruginosa) was over 14.6 µM and the MIC (Escherichia coli [5]) was over 14.6 µM.
`CS(=O)(=O)c1ccc2c(c1)N(CCN1CCC(NCc3ccc4c(n3)NC(=O)CO4)CC1)C(=O)CO2` gave an MIC (Moraxella catarrhalis) of 3.9 µM (≈ 2.01 µg/mL), an MIC (Haemophilus influenzae) of 3.9 µM (≈ 2.01 µg/mL) and an MIC (Staphylococcus aureus) of over 15.5 µM. The MIC (Streptococcus pneumoniae) was 15.5 µM (≈ 7.99 µg/mL), the MIC (Escherichia coli [2]) was 1 µM (≈ 0.516 µg/mL) and the logD [3] was -0.5. For the same molecule, the MIC (Streptococcus pyogenes) was 15.5 µM (≈ 7.99 µg/mL), the MIC (Pseudomonas aeruginosa) was over 15.5 µM and the MIC (Escherichia coli [5]) was over 15.5 µM.
